The IC50 is the concentration at which inhibition is half-maximal.

Active and inactive are the calls of the source. The calls are words filed in the database; no cut-off is given here.

Data set [1] deals with T1, Protein deacetylase HDAC6 (Homo sapiens) (UniProt Q9UBN7).
T1 sequence (whole entry): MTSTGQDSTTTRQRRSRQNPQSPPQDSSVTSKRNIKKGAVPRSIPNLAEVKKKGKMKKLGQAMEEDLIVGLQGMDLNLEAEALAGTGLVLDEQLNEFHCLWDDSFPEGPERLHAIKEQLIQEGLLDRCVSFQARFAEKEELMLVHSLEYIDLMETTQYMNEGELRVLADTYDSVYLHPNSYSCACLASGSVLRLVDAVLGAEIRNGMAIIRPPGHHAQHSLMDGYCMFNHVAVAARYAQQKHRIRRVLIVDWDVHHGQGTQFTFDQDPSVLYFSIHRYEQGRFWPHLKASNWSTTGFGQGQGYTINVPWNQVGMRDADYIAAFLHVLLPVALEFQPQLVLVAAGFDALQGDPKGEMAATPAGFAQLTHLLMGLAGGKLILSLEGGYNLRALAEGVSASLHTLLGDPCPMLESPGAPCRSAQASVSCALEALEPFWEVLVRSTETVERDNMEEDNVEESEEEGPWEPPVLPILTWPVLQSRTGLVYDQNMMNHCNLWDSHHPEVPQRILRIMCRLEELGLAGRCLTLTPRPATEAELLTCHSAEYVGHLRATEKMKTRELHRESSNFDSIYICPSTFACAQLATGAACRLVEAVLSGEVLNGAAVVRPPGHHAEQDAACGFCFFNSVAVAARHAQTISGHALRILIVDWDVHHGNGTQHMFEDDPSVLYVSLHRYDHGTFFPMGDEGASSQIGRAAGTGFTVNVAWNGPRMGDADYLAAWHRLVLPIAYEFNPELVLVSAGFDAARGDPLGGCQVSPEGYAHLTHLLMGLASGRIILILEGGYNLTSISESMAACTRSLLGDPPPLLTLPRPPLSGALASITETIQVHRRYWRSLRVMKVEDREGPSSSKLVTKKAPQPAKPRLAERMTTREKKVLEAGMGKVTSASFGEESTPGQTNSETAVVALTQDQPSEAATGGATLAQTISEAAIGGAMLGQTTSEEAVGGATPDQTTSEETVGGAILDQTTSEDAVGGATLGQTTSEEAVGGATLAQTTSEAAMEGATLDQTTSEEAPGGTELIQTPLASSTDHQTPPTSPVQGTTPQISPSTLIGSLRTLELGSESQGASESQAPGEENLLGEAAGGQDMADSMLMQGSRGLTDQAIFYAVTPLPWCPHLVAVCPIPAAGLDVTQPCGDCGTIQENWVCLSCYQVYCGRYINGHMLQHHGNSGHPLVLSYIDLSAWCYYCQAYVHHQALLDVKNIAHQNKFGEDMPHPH
Description: Inhibition of HDAC6 in human MV4-11 cells assessed as increase in acetylation of tubulin at lysine 40 by Western blot analysis. The format is cell-based. For orientation: Immunoblotting shows a protein as a band on a membrane.

Data set [2] has as its system MV4-11. Description: Cytotoxicity against human MV4-11 cells assessed as cell viability after 24 to 96 hrs by MTT assay. The format is functional, cell-based. A digest of the protocol: (§1)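 AML cells kept in RPMI with 10 % FBS and 1 % penicillin-streptomycin at 37 °C, 5 % CO₂, mycoplasma-screened. Seeded at 8,000 cells/well across a range of concentrations and read at several times up to 96 h. MTT added to 0.5 mg/ml final for 3 h at 37 °C, formazan dissolved in SDS-HCl, absorbance read at 570 nm. IC50 taken from the dose-response curves.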
Background: Tetrazolium assays rely on reduction of a dye to a coloured formazan, in cell work by metabolically active cells.

Data set [3] relates to MOLM-14. Description: Cell cycle arrest in human MOLM14 cells assessed as accumulation at G2/M phase after 72 hrs by propidium iodide staining-based flow cytometric analysis. Type of data set: functional. The gist of the method:
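Cells in RPMI with 10 % FBS at 37 °C, 5 % CO₂; treated up to 72 h, washed in cold PBS, fixed in -20 °C-precooled 70 % ethanol at 4 °C. Stained with 50 µg/ml PI, 1 % Triton X-100 and 20 µg/ml RNase A in PBS, 30 min, 37 °C, dark. Cell-cycle phases read by flow cytometry; three independent experiments, mean ± SD.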

Data set [4] deals with MOLM-13 (Homo sapiens). Put plainly: Induction of apoptosis in human MOLM13 cells assessed as late apoptotic cells at 2.5 uM after 72 hrs by Annexin V-FITC/propidium iodide staining-based flow cytometric analysis (reference value: 7%).
Data set [5] concerns MV4-11. Put plainly: Effect on total histone H3 protein expression in human MV4-11 cells by Western blot analysis. Type of data set: ADME, cell-based. A digest of the protocol: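 Histones acid-extracted from MV4-11 cells: Triton/EDTA buffer lysis, NaCl wash, then 0.24 M H₂SO₄ final on ice for 2 h and acetone precipitation. Protein measured by Bradford. 0.5 µg loaded on 4-20 % gradient gels and transferred to PVDF. Anti-histone H3 probed as loading control alongside anti-acetyl-H3 (1:1000 in 5 % milk, overnight, 4 °C); HRP secondary 1 h, ECL detection.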

Data set [6] concerns MOLM-14. Put plainly: Induction of apoptosis in human MOLM14 cells after 72 hrs by Annexin V-FITC/propidium iodide staining-based flow cytometric analysis. The format is functional, cell-based. The gist of the method: (§2)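 100,000 cells per well treated with 2.5, 5.0 or 10 μM for 72 h. Washed in ice-cold Ca/Mg-free PBS, resuspended in 100 μl binding buffer, stained with 5 μl PI plus 3 μl annexin V-FITC for 15 min in the dark, then read immediately by flow cytometry. Quadrants scored as live, early apoptotic, late apoptotic and necrotic.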

Data set [7] deals with MOLM-13 (Homo sapiens). Description: Induction of apoptosis in human MOLM13 cells assessed as early apoptotic cells at 2.5 uM after 72 hrs by Annexin V-FITC/propidium iodide staining-based flow cytometric analysis (reference value: 11%).
For data set [8], the system named is MV4-11. Put plainly: Induction of apoptosis in human MV4-11 cells after 72 hrs by Annexin V-FITC/propidium iodide staining-based flow cytometric analysis. Type of data set: functional, cell-based. The gist of the method: as §2
(Flow cytometry measures light scatter and fluorescence of single cells or particles in a stream.)

Data set [9] concerns MOLM-14. Description: Cytotoxicity against human MOLM14 cells assessed as cell viability measured at 96 hrs by MTT assay. As to conditions: MOLM-14, 96 h. The format is functional, cell-based. The gist of the method: as §1
In data set [10] the test system is MV4-11. Description: Induction of apoptosis in human MV4-11 cells assessed as necrotic cells at 5 uM after 72 hrs by Annexin V-FITC/propidium iodide staining-based flow cytometric analysis relative to control. The format is functional. A digest of the protocol: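 MV4-11 cells (RPMI, 10 % FBS, 37 °C, 5 % CO2), 100,000 per well, exposed to PTB at 2.5, 5.0 or 10 μM for 72 h. Washed in ice-cold Ca/Mg-free PBS, stained with annexin V-FITC and PI in 1X binding buffer for 15 min in the dark, then read at once by flow cytometry. Necrotic cells are the annexin-negative/PI-positive quadrant.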

The subject of data set [11] is MOLM-13 (Homo sapiens). Description: Induction of apoptosis in human MOLM13 cells assessed as late apoptotic cells at 5 uM after 72 hrs by Annexin V-FITC/propidium iodide staining-based flow cytometric analysis (reference value: 7%).
Data set [12] deals with MOLM-14. Put plainly: Induction of apoptosis in human MOLM14 cells assessed as necrotic cells at 5 uM after 72 hrs by Annexin V-FITC/propidium iodide staining-based flow cytometric analysis (reference value: 1%). The format is functional. The gist of the method: as §2

For the molecule `c1ccc(Oc2ccc(-c3cn(-c4noc5ccccc45)nn3)cc2)cc1`, the inhibition result in data set [1] is “Active”. The Activity entry was “Dose-dependent effect” in data set [2]; 20% in [4]; “Non-toxic” in data set [5]; “Dose-dependent effect” in data set [6]; 15% in data set [7]; “Dose-dependent effect” in data set [8]. Besides, the Activity in [10] was 3%; in data set [11], 26%; in data set [12], 7%. The result in data set [3] was Active. Moreover, the IC50 in data set [9] came to 2 µM.

These data come from ChEMBL document CHEMBL3612059, “Synthesis of 1,2-benzisoxazole tethered 1,2,3-triazoles that exhibit anticancer activity in acute myeloid leukemia cell lines by inhibiting histone deacetylases, and inducing p21 and tubulin acetylation” (Bioorg Med Chem, 2015).
